Experiments:
[1] = tested on: Mus musculus; assay: Compound was tested for cognitive activity by measuring retention for passive avoidance learning in mice at dose 0.32 mg/kg; assay type: functional, organism-based; parameters: dose 0.32 mg/kg
In short: (§1)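 Male CF-1 mice (19–21 g at shipment), 20 per dose group, each used once. Given ip an aqueous solution or methocel suspension 1 h before footshock training, with a saline group run alongside. Retention test: mouse placed on an outer shelf of the box; entering within 60 s scored as not retained. Value is percent retention. Days with control retention outside 65–75% were discarded.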

[2] = tested on: Mus musculus; assay: Retention for passive avoidance learning in mice at dose 2.5 mg/kg; assay type: functional, organism-based; parameters: dose 2.5 mg/kg
In short: (§2)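 Naive male CF-1 mice (19–21 g at shipment), 20 per dose, each used once. Dosed i.p. as an aqueous solution or methocel suspension 1 h before footshock training, with a saline group run in parallel. At the test, mice were placed on an outside shelf; entering the box within 60 s counted as no retention. Values are percent retention. A day was discarded unless controls scored 65–75%.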

[3] = tested on: Mus musculus; assay: Compound was tested for cognitive activity by measuring retention for passive avoidance learning in mice at dose 1.25 mg/kg; assay type: functional, organism-based; parameters: dose 1.25 mg/kg; in short: as §1
[4] = tested on: Mus musculus; assay: (§3) Compound was tested for cognitive activity by measuring retention for passive avoidance learning in mice at dose 0.63 mg/kg; assay type: functional, organism-based; parameters: dose 0.63 mg/kg; in short: as §1
[5] = tested on: Mus musculus; assay: Retention for passive avoidance learning in mice at dose 5 mg/kg; assay type: functional, organism-based; parameters: dose 5 mg/kg; in short: as §2
[6] = tested on: Mus musculus; assay: Retention for passive avoidance learning in mice at dose 5.0 mg/kg; assay type: functional, organism-based; parameters: dose 5 mg/kg; in short: as §2
[7] = tested on: Mus musculus; assay: Retention for passive avoidance learning in mice at dose 80 mg/kg; assay type: functional, organism-based; parameters: dose 80 mg/kg; in short: as §2
[8] = tested on: Mus musculus; assay: Retention for passive avoidance learning in mice at dose 1.25 mg/kg; assay type: functional, organism-based; parameters: dose 1.25 mg/kg; in short: as §2
[9] = tested on: Mus musculus; assay: Retention for passive avoidance learning in mice at dose 20 mg/kg; assay type: functional, organism-based; parameters: dose 20 mg/kg; in short: as §2
[10] = tested on: Mus musculus; assay: as §3; assay type: functional, organism-based; parameters: dose 0.63 mg/kg; in short: as §2; remark: listed apart in the source
[11] = tested on: Mus musculus; assay: Compound was tested for cognitive activity by measuring retention for passive avoidance learning in mice at dose 40 mg/kg; assay type: functional, organism-based; parameters: dose 40 mg/kg; in short: as §2
[12] = tested on: Mus musculus; assay: Compound was tested for cognitive activity by measuring retention for passive avoidance learning in mice at dose 10 mg/kg; assay type: functional, organism-based; parameters: dose 10 mg/kg; in short: as §1
[13] = species: Mus musculus
[14] = tested on: Mus musculus; assay: Compound was tested for cognitive activity by measuring retention for passive avoidance learning in mice at dose 20 mg/kg; assay type: functional, organism-based; parameters: dose 20 mg/kg; in short: as §2
[15] = tested on: Mus musculus; assay: Compound was tested for cognitive activity by measuring retention for passive avoidance learning in mice at dose 2.5 mg/kg; assay type: functional, organism-based; parameters: dose 2.5 mg/kg; in short: as §1
[16] = tested on: Mus musculus; assay: Compound was tested for cognitive activity by measuring retention for passive avoidance learning in mice at dose 0.15 mg/kg; assay type: functional, organism-based; parameters: dose 0.15 mg/kg; in short: as §1
[17] = species: Mus musculus; remark: listed apart in the source
[18] = tested on: Mus musculus; assay: Compound was tested for cognitive activity by measuring retention for passive avoidance learning in mice at dose 20 mg/kg i; assay type: functional, organism-based; parameters: dose 20 mg/kg; in short: as §1
[19] = species: Mus musculus; remark: listed apart in the source
[20] = tested on: Mus musculus; assay: Compound was tested for lethality in mice at a dose 80 mg/kg intraperitoneally; L denotes lethal at this dose; assay type: functional, organism-based; parameters: dose 80 mg/kg
In short: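 Male CF-1 mice, 20 per group, were given the agent i.p. as an aqueous solution or methocel suspension 1 h before passive-avoidance training. The table entry L marks a dose that killed the animals.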

Compound	Retention [2]	Retention [6]	Retention [7]	Retention [8]	Retention [9]	other results
C=C(C)[C@@H]1[C@H]2OC(=O)[C@@H]1[C@]1(O)C[C@H]3OC34C(=O)O[C@H]2[C@@]41C.CC(C)(O)[C@@H]1[C@H]2OC(=O)[C@@H]1[C@]1(O)C[C@H]3OC34C(=O)O[C@H]2[C@@]41C (stereo partly drawn)	80%	–	–	–	–	Retention [1]: 65%; Retention [3]: 90%; Retention [4]: 80%; Retention [5]: 70%
Clc1ccc(Oc2cccnc2)cc1	70%	80%	65%	65%	30%	Retention [10]: 55%
[Cl-].[Li+]	70%	–	38%	84%	–	Retention [4]: 60%; Retention [5]: 0%; Retention [11]: 23%; Retention [12]: 31%
c1ccc(Oc2ccccn2)cc1	–	65%	30%	–	50%	–
NC1=NC(=O)C(c2ccccc2)O1 (stereo not drawn)	–	–	77%	–	83%	Retention [5]: 30%; Retention [11]: 83%; Retention [12]: 70%
CN(C)CCCN1c2ccccc2CCc2ccccc21	–	–	–	–	77%	Retention [5]: 65%; Retention [11]: 72%; Retention [12]: 80%
CN1CCC[C@H]1c1cccnc1	27%	–	–	–	–	Retention [1]: 70%; Retention [3]: 53%; Retention [4]: 75%; Retention [13]: Lethal
COc1cccc(Oc2cccnc2)c1	–	55%	20%	–	55%	–
Cc1ncccc1Oc1ccccc1[N+](=O)[O-]	70%	85%	35%	70%	70%	–
Brc1ccc(Oc2cccnc2)cc1	70%	90%	85%	75%	70%	Retention [10]: 75%
Brc1ccccc1Oc1cccnc1	–	65%	–	–	–	Retention [14]: 50%
FC(F)(F)c1cccc(Oc2cccnc2)c1	–	30%	–	–	55%	–
O=C1C[C@@H]2OCC=C3CN4CC[C@]56c7ccccc7N1[C@H]5[C@H]2[C@H]3C[C@H]46	–	–	–	–	–	Retention [1]: 70%; Retention [4]: 75%
Cc1cncc(Oc2ccccc2)c1	–	70%	45%	–	80%	–
Cc1ncccc1Oc1ccccc1N	–	65%	40%	–	45%	–
COc1cc2c(cc1OC)C1CC(=O)C(CC(C)C)CN1CC2 (stereo not drawn)	63%	–	–	59%	–	Retention [5]: 33%
COC(=O)C(c1ccccc1)C1CCCCN1 (stereo not drawn)	50%	–	–	50%	87%	Retention [5]: 90%; Retention [12]: 65%
Cn1c(=O)c2c(ncn2C)n(C)c1=O	37%	–	0%	87%	–	Retention [4]: 70%; Retention [5]: 37%; Retention [11]: 3%; Retention [12]: 3%
Fc1ccccc1Oc1cccnc1	80%	90%	50%	65%	85%	Retention [10]: 60%
[O-][n+]1cccc(Oc2ccc[n+]([O-])c2)c1	60%	90%	60%	75%	90%	Retention [10]: 65%
c1ccc(Oc2cccnc2)cc1	90%	100%	35%	90%	70%	Retention [10]: 65%
CCCC(C)C1(CC)C(=O)NC(=O)NC1=O (stereo not drawn)	7%	–	–	40%	–	Retention [4]: 23%
C[C@H](N)Cc1ccccc1	–	–	–	–	–	Retention [1]: 80%; Retention [3]: 60%; Retention [4]: 100%; Retention [15]: 65%; Retention [16]: 45%
COC(=O)c1cccc(Oc2cccnc2)c1	–	70%	55%	–	60%	–

Compound	Retention [2]	Retention [6]	Retention [7]	Retention [8]	Retention [9]	other results
CC(N)Cc1ccccc1 (stereo not drawn)	75%	–	–	70%	–	–
Nc1ccccc1Oc1cccnc1	70%	80%	55%	–	65%	–
Cc1ccncc1Oc1ccccc1	–	75%	15%	–	85%	–
N[C@@H]1C[C@H]1c1ccccc1.N[C@H]1C[C@@H]1c1ccccc1	–	–	–	–	55%	Retention [5]: 75%; Retention [17]: Lethal at this dose; Retention [12]: 80%
Clc1cccc(Oc2cccnc2)c1	–	60%	0%	–	60%	–
CCOc1ccccc1Oc1cccnc1	–	70%	65%	–	70%	–
c1cncc(Oc2cccnc2)c1	–	85%	55%	–	100%	–
[O-][n+]1cccc(Oc2ccccc2)c1	–	40%	0%	–	20%	–
Fc1ccc(Oc2cccnc2)cc1	85%	95%	50%	60%	80%	Retention [10]: 35%
Fc1cccc(Oc2cccnc2)c1	75%	90%	55%	75%	55%	Retention [10]: 65%
O=[N+]([O-])c1ccccc1Oc1cccnc1	–	60%	50%	–	90%	–
O=C1NC(=O)C(c2ccccc2)(c2ccccc2)N1	75%	–	15%	85%	–	Retention [18]: 55%; Retention [5]: 90%; Retention [11]: 50%; Retention [12]: 43%
CN1C(=O)CN=C(c2ccccc2)c2cc(Cl)ccc21	40%	–	–	53%	–	Retention [5]: 41%
CCC1(C)CC(=O)NC1=O (stereo not drawn)	–	–	95%	–	–	Retention [18]: 90%; Retention [11]: 70%; Retention [12]: 63%
c1ccc(Oc2ccncc2)cc1	–	70%	0%	–	65%	–
O=c1[nH]c2ccccc2n1C1CCN(CCCC(c2ccc(F)cc2)c2ccc(F)cc2)CC1	–	–	–	–	–	Retention [1]: 40%; Retention [4]: 27%; Retention [16]: 43%
CNC(=O)Oc1ccc2c(c1)[C@]1(C)CCN(C)[C@@H]1N2C	–	–	–	–	–	Retention [1]: 35%; Retention [19]: Lethal; Retention [16]: 45%
Clc1ccccc1Oc1cccnc1	40%	95%	40%	45%	80%	Retention [10]: 60%
COc1ccc(Oc2cccnc2)cc1	–	78%	35%	–	75%	–
C1CCc2nnnn2CC1	–	–	–	–	80%	Retention [20]: Lethal at this dose; Retention [5]: 80%; Retention [11]: 80%; Retention [12]: 65%
CN1[C@@H]2C[C@@H](OC(=O)[C@H](CO)c3ccccc3)C[C@H]1[C@@H]1O[C@@H]12	–	–	–	–	–	Retention [1]: 65%; Retention [3]: 35%; Retention [4]: 30%; Retention [16]: 65%
c1ccc(Sc2cccnc2)cc1	–	80%	85%	–	85%	–
CN(C)CCCN1c2ccccc2Sc2ccc(Cl)cc21	70%	–	–	70%	–	Retention [5]: 20%
[O-][n+]1cccc(Oc2cccnc2)c1	65%	85%	85%	45%	85%	Retention [10]: 60%
